This note sets out measurements from ChEMBL document CHEMBL1139597, “Evaluation of 3-substituted arginine analogs as selective inhibitors of human nitric oxide synthase isozymes” (Bioorg Med Chem Lett, 2005).

Each structure is given as a SMILES string.

In general, IC50 refers to the concentration at which inhibition is half-maximal. High values mean weaker potency in that assay, low ones greater potency in that assay.

One experiment deals with T1, Nitric oxide synthase 3 (Homo sapiens, UniProt P29474).
T1 sequence (P29474 whole entry): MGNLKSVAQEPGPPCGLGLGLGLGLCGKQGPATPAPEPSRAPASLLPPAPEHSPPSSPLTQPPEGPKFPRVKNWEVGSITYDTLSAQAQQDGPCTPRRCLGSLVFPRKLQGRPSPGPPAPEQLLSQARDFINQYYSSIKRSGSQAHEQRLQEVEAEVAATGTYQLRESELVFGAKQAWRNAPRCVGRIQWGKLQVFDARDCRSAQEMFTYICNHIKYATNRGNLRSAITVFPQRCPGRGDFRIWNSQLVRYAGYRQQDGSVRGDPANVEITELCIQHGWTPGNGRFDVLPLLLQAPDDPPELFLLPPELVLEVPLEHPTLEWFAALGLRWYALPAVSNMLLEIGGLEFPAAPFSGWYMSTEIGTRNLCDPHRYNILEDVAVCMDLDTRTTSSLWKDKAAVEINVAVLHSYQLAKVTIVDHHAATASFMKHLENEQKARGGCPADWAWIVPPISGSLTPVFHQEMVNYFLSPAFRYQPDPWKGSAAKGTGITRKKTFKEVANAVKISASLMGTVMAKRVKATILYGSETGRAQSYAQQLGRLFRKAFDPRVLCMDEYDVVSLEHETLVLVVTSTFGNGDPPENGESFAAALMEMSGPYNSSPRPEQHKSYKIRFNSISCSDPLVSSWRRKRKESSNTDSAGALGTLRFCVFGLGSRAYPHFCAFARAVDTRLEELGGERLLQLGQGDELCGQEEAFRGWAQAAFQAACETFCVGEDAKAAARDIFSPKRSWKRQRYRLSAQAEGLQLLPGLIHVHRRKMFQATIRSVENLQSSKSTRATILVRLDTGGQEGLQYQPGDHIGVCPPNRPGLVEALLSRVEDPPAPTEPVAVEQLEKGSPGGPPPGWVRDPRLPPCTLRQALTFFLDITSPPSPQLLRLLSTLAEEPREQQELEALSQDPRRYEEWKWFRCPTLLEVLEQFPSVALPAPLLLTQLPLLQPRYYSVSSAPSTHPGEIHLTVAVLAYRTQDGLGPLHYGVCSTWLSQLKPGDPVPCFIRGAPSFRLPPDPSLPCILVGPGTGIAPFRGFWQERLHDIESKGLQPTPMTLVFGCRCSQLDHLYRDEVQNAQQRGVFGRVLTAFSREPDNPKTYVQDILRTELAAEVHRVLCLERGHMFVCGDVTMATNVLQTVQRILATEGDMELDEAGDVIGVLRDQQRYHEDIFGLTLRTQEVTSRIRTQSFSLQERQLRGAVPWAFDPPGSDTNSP
The experiment is described as follows: Inhibitory concentration against human endothelial nitric oxide synthase expressed in Sf-9 cells. In a few lines:
(§1)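 Recombinant human NOS isozyme produced in Sf-9 insect cells. Enzyme activity was followed as conversion of [¹⁴C]-L-Arg to [¹⁴C]-L-Cit, and IC50 was calculated from the concentration dependence of inhibition. Inhibitors were tested up to 1 mM.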

The target in experiment [1] is Nitric oxide synthase, inducible (Homo sapiens, UniProt P35228). The experiment is described as follows: Inhibitory concentration against human inducible nitric oxide synthase expressed in Sf-9 cells. In a few lines: as §1
Sequence of Nitric oxide synthase, inducible (P35228 whole entry): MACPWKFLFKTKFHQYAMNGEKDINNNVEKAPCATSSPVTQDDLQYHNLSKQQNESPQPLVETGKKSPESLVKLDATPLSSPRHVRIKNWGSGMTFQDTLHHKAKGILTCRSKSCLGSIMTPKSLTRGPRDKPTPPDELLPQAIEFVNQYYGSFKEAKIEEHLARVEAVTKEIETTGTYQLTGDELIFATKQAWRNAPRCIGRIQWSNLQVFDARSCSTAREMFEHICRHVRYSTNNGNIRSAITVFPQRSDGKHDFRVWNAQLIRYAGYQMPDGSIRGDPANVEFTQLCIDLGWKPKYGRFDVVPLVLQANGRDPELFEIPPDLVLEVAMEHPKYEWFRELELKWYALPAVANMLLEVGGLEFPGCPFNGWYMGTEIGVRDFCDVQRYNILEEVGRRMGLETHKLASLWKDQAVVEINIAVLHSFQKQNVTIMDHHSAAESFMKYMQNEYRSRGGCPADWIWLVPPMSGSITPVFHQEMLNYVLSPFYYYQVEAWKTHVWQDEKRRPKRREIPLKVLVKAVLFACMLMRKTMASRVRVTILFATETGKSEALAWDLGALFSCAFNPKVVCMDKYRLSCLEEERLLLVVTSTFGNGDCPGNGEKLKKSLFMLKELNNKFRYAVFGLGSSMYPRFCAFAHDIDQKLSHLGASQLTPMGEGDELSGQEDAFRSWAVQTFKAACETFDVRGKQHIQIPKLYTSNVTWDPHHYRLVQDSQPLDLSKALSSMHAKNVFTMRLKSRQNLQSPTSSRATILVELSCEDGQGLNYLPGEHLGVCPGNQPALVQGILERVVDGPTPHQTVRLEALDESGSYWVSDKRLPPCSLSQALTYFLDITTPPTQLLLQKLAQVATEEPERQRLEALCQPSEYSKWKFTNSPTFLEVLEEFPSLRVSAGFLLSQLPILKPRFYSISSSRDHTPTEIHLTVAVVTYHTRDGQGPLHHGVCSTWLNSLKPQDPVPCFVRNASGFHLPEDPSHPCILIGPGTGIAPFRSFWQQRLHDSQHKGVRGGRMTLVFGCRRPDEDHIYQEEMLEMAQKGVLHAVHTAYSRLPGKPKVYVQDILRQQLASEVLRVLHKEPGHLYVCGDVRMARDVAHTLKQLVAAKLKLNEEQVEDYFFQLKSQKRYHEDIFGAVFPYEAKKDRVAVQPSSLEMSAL
The next experiment addresses Nitric oxide synthase 1 (Homo sapiens, UniProt P29475). The experiment is described as follows: Inhibitory concentration against human neuronal nitric oxide synthase expressed in Sf-9 cells. In a few lines: as §1

Sequence of Nitric oxide synthase 1 (P29475 whole entry): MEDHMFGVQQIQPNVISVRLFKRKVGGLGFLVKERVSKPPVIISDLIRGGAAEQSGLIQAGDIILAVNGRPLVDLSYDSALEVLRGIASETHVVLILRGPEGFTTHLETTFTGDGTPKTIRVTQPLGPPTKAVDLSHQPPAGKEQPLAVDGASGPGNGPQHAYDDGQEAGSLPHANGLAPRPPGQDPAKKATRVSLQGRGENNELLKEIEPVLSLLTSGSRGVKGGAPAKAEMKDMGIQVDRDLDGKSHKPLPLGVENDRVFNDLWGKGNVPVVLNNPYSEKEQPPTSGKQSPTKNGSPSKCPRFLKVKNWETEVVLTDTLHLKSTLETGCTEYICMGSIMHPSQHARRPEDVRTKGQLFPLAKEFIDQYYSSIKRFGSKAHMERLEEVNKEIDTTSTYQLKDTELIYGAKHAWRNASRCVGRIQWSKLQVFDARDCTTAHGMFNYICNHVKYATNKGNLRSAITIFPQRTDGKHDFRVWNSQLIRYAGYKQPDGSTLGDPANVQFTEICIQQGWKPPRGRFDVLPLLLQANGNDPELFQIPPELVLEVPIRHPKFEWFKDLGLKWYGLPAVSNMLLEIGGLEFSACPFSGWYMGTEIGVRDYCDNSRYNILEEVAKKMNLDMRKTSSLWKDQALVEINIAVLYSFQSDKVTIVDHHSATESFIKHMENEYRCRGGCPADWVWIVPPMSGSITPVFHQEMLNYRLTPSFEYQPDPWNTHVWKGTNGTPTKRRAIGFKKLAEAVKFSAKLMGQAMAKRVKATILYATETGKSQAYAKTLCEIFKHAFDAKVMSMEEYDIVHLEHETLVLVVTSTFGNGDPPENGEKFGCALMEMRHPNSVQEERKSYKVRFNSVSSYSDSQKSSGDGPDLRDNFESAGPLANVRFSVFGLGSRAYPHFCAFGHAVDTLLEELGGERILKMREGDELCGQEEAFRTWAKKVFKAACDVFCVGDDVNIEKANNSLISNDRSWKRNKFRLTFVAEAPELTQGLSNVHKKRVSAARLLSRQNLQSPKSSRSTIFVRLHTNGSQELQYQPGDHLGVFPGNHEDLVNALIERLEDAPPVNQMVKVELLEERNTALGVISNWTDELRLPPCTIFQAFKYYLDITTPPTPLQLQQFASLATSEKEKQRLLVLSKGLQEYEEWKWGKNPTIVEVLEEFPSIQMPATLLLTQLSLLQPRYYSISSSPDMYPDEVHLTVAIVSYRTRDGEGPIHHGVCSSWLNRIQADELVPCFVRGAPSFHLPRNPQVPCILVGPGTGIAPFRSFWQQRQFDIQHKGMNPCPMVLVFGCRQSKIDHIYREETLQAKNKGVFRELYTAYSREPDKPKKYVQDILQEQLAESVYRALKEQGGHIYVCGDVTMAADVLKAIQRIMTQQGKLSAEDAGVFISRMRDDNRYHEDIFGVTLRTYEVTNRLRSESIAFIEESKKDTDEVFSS

For the molecule `CC(=N)NCCC[C@H](N)C(=O)O` [L-NIO], the results for the IC50 (against Nitric oxide synthase 3; in experiment [1]) were 6 µM and 4 µM, respectively.
As to `CCC[C@@H](CCN=C(N)SC)[C@H](N)C(=O)O`, the IC50 is greater than 1000 µM at Nitric oxide synthase 3, 500 µM against Nitric oxide synthase 1 and 370 µM in experiment [1].
`CSC(=N)NCCC[C@H](N)C(=O)N[C@@H](Cc1ccccc1)C(=O)O`: the figures for the IC50 (at Nitric oxide synthase 3; against Nitric oxide synthase 1; in experiment [1]) were greater than 1000 µM, 36 µM and 3.9 µM, respectively.
The matching figures for `CC(=N)NCC[C@@H](C)[C@H](N)C(=O)O`: greater than 1000 µM, greater than 1000 µM and greater than 1000 µM.
